Legend:
[1] = target: Mitogen-activated protein kinase 8 (Homo sapiens, UniProt P45983); test: Binding affinity to JNK1 (unknown origin) assessed as dissociation constant
KU-19-19 = test: Antiproliferative activity against human KU-19-19 cells assessed as cell growth inhibition incubated for 96 hrs by MTS assay; format: functional, cell-based; conditions: KU-19-19, 96 h
[2] = Antiproliferative activity against human HBL1 cells assessed as cell growth inhibition incubated for 96 hrs by MTS assay; format: functional, cell-based; conditions: HBL1, 96 h
Rh41 = test: Antiproliferative activity against human Rh41 cells assessed as cell growth inhibition incubated for 96 hrs by MTS assay; format: functional, cell-based; conditions: Rh41, 96 h
[3] = Toxicity in human A2780cis cells xenografted female athymic NMRI mouse model assessed as change in body weight at 2.5 mg/kg, po administered twice daily intermittent for 2 days on/5 days off; format: organism-based; conditions: in vivo, 168 h, time 7 day
Summary of the method: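 A2780cis cells (2×10^6 in 100% Matrigel) implanted s.c. in athymic mice. Treatment started at ~30 mm2. Oral dosing twice daily, 2 days on/5 days off, with PEG 400/ethanol/Solutol vehicle controls. Dose based on individual body weight. Body weight monitored two to three times weekly as toxicity measure; >20% loss deemed toxic.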

[4] = Synergistic antitumor activity against human LU387 cells xenografted female athymic NMRI mouse model assessed as MTD at 1 mg/kg,po administered twice daily intermittent for 2 days on/5 days off in the presence of paclitaxel relative to control; format: functional; conditions: time 7 day
A-375 = test: Antiproliferative activity against human A-375 cells assessed as cell growth inhibition incubated for 96 hrs by crystal violet staining; conditions: A-375, 96 h
SK-BR-3 = test: Antiproliferative activity against human SK-BR-3 cells assessed as cell growth inhibition incubated for 96 hrs by crystal violet staining; conditions: SK-BR-3, 96 h
[5] = Antiproliferative activity against human HeLa-MaTu-ADR cells assessed as cell growth inhibition incubated for 96 hrs by crystal violet staining

Mitogen-activated protein kinase 8, sequence (P45983 whole entry): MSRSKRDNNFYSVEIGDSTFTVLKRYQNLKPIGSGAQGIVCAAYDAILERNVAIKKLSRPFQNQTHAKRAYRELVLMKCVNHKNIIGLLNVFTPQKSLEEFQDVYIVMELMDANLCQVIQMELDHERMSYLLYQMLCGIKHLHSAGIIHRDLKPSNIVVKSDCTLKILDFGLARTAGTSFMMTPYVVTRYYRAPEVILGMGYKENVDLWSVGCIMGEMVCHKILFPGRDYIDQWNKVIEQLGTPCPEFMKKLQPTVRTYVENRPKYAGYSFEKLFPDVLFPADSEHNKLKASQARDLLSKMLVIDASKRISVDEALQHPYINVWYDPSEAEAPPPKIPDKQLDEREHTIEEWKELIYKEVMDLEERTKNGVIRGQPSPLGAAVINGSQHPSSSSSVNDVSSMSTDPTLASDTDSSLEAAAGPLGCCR

Compound: COc1cc(S(C)(=O)=O)ccc1Nc1nc2ccc(-c3ccc(NC(=O)[C@H](C)c4ccc(F)cc4)cc3)cn2n1 [BAY-1161909]
- Kd [1]: 240 nM
- IC50 (KU-19-19): 86 nM
- IC50 [2]: 110 nM
- IC50 (Rh41): 150 nM
- Activity [3]: Non-Toxic
- MED [4]: 40%
- IC50 (A-375): 100 nM
- IC50 (SK-BR-3): > 3000 nM
- IC50 [5]: 180 nM

Reference: ChEMBL document CHEMBL5678814, “Novel Mps1 Kinase Inhibitors with Potent Antitumor Activity” (Mol Cancer Ther, 2016)
